Source: PubChem BioAssay
Hits are enriched below; roughly 3.4% of the tested compounds scored in any of these assays.
AF4-AF9 inh = inhibitors of human MLL-AF4/AF9 interaction; P42568; AlphaScreen, biotin-AF4 peptide binding to FLAG-AF9; inhibition, % at 10 µM; 350,000 tested, 0.47% active; AID 651704;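 active = every replicate reaching a set inhibition limit, whatever the replicate mean, cut at about 25% in these data; inconclusive = mean inhibition reaches that limit but some replicates miss it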;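 note: 0% = plate neutral control median and 100% = total signal loss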
Target sequence (P42568 whole entry, looked up): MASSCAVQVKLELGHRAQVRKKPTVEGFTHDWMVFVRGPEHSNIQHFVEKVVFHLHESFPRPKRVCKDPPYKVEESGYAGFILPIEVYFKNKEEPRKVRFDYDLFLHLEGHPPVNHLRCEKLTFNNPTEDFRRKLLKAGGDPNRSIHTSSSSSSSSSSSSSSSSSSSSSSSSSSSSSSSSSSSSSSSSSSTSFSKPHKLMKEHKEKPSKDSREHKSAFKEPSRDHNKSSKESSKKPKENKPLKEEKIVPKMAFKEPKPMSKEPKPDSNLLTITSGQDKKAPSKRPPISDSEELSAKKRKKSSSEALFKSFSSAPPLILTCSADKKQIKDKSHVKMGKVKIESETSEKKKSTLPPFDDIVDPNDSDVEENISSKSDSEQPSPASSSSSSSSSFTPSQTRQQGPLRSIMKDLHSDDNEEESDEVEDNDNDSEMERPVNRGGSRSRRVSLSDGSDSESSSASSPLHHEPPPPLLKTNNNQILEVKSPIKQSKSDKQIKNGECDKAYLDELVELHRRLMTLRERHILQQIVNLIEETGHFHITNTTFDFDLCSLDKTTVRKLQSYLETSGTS
S100A4 MyoIIA = S100A4-myosin IIA interaction inhibition | P26447 | S100A4/TAMRA-MyoIIA peptide fluorescence polarization | inhibition, % at 10.7 µM | 360,000 tested, 0.14% active | AID 652163;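 active = mean inhibition of at least 70% across replicates, with every replicate also reaching that level; inconclusive = mean inhibition reaches 70% but some replicates fall short; inactive = mean inhibition below 70%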
Target sequence (P26447 whole entry, looked up): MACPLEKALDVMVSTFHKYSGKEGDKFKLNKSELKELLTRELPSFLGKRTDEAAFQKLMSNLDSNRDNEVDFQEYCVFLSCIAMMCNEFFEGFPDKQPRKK
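Material: S100A4 monomer (human). Medium: Calcium-containing HEPES buffer, pH 7.2. Probe or stimulus: labelled myosin peptide probe, 5 nM. Compound dosing: one concentration per compound. Timing: polarization read 5 min after assay mix addition, stable 5–60 min. Benchmarks: DMSO as neutral control, TFP as positive control.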
ERAP1 HTS inh = inhibitors of human ERAP1 aminopeptidase; 340,000 tested, 0.15% active; inhibition, % at 10.7 µM; recombinant ERAP1, Leu-AMC fluorescence, 60 min; AID 652197; Q9NZ08;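 active = mean replicate inhibition of at least 30%, or all replicates individually reaching that 30% level; inactive = mean below 30% and not every replicate reaching it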;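 note: 0% = neutral control wells and 100% = L-leucinethiol positive control wells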
E-sel inducer = E-selectin induction on HUVECs; P16581; HUVEC E-selectin immunofluorescence imaging; normalized: neutral wells 0, TNF-alpha wells 100; activation, % at 7.58 µM; 260,000 tested, 0.37% active;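 active = mean E-selectin-positive cell signal at least 10% of the positive control, reached in at least 60% of replicates, without over 20% cell loss; inconclusive = no rule given, readout overlaps actives, possibly toxicity-flagged; inactive = the rest, including those meeting only one limit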
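System: HUVEC / Compound: single concentration / Signal: immunofluorescence imaging / Read-out: percent E-selectin-positive cells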
Ecoli rRNA inh = selective bacterial rRNA inhibition in E. coli; E. coli WT GFP vs humanized-ribosome RFP mutants, fluorescence, 24 h; hits give low values; DMSO median 0, no signal -100; GFP signal change (wild-type ribosome), % (test concentration not listed); 350,000 tested, 1.6% active; AID 720706;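 active = significant combined selectivity score with lowered wild-type GFP, culture density cut under 30%, mutant RFP and density less affected; inactive = any of these conditions unmet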
SIRT5 inh = blocks human SIRT5 desuccinylation of peptide; 330,000 tested, 1.1% active; Q9NXA8; inhibition, % at 15 µM; AID 652115; Purified SirT5, succinyl-peptide AMC, trypsin-coupled fluorescence; in the data active = inhibition above about 15%; inconclusive = no clear call, values can overlap the other calls
* hit, by the source's call; ? = inconclusive; . = not tested or not shown; ! = repeats disagree.

SMILES | AF4-AF9 inh | S100A4 MyoIIA | ERAP1 HTS inh | E-sel inducer | Ecoli rRNA inh | SIRT5 inh
COc1ccc(C2c3[nH]c4ccccc4c3CCN2Cc2cccn2-c2ncccn2)cc1C (centres undefined) | 31* | -3 | -4 | . | -16 | 0
O=S(=O)(c1ccccc1)N1CCCCN2[C@H](CO)[C@H](c3ccc(-c4cncnc4)cc3)[C@@H]2C1 | -1 | 5 | -1 | 0 | -3 | 1
CCCc1[nH]n(-c2nc3ccccc3s2)c(=O)c1C=NCC1CCCO1 (centres undefined) | . | 1 | 1 | . | -25* | -1
COc1cccc(C(=O)N2C[C@@H]3[C@H](c4ccccc42)[C@H](CO)N3Cc2cccnc2)c1 | 1 | -6 | 0 | 0 | -2 | -1
COc1ccc(-c2ccc(C3[C@H]4CNC[C@@H]3N4S(=O)(=O)c3cn(C)cn3)cc2)cc1 (some centres undefined) | 2 | 4 | 2 | 0 | 3 | 0
COc1ccc(Nc2nc(NCc3ccco3)nc(N/N=C/c3ccccc3F)n2)cc1 | 7 | -3 | -2 | -1 | -27* | -2
O=C(/C=C/c1ccccc1)CC(O)(c1ccccc1)C(F)(F)C(F)F (centres undefined) | 9 | -3 | 4 | . | -32* | 0
COc1ccc(NC(=O)N(C)C[C@H]2OCCCC[C@@H](C)Oc3ccc(NS(=O)(=O)c4cccs4)cc3C(=O)N([C@@H](C)CO)C[C@H]2C)cc1 | -9 | 6 | -4 | 0 | 2 | 0
COc1cc(Br)cc(/C=N/NC(=O)Cc2ccccc2)c1O | 79* | 8 | -4 | . | -13 | 2
C[C@@H]1CN([C@@H](C)CO)C(=O)c2cccc(N(C)C)c2O[C@@H]1CN(C)Cc1ccccc1 | -1 | 12 | 0 | 0 | 2 | 23*
CC(=O)C1=C(C)N(Cc2ccccc2)C(=O)N[C@@H]1c1cccc(C(F)(F)F)c1 | 10 | -5 | -1 | 0 | -21* | 2
CN(CC(=O)Nc1ccc(Cl)c(C(F)(F)F)c1)C(=O)c1cc(=O)[nH]c2ccccc12 | 3 | 6 | -3 | . | -31 | 2
C[C@@H]1CN([C@@H](C)CO)C(=O)c2cc(-c3cccc(F)c3)cnc2O[C@H]1CN(C)C(=O)Nc1cc(F)ccc1F | 8 | 3 | 0 | -1 | -6 | 23*
COc1ccc(CN(C)C[C@H]2OCCCC[C@@H](C)Oc3ccc(NS(=O)(=O)c4cn(C)cn4)cc3C(=O)N([C@H](C)CO)C[C@H]2C)cc1 | -5 | 6 | -6 | 0 | 1 | 1
C[C@@H]1CN([C@H](C)CO)C(=O)c2cc(/C=C/c3ccccc3)cnc2O[C@@H]1CN(C)C | 2 | 5 | 3 | 1 | 4 | -20
Cc1noc(C)c1NC(=O)Nc1ccc2c(c1)C(=O)N([C@@H](C)CO)C[C@H](C)[C@H](CN(C)Cc1ccccc1)O2 | -2 | -2 | 1 | 0 | 3 | -4
COc1ccc(-c2cc(C(F)(F)F)c3c(N)c(C(=O)NCCSC)sc3n2)cc1 | -2 | -4 | -2 | . | 21 | -3
Cc1ccc(-c2noc(CN(C(=O)c3ccc4c(c3)OCO4)C(C)C)n2)cc1 | 0 | 1 | -1 | . | 3 | -2
Cc1cc(C(C)(C)C)ccc1NC(=O)CC(C)(C)CC(=O)O | 26* | -1 | 4 | 0 | 9 | -6
Cc1ccc(S(=O)(=O)Nc2cccc(-c3ccc(N4CCCCCC4)nn3)c2)cc1 | 3 | 2 | -1 | . | -23* | 4
CCc1ccc(/C=C2/SC(N3CCOCC3)=NC2=O)cc1 | 4 | -3 | -2 | 0 | -19* | -1
COc1ccc(S(=O)(=O)N(C)C[C@H]2Oc3ccc(NC(=O)CCCN(C)C)cc3C(=O)N([C@@H](C)CO)C[C@@H]2C)cc1 | -1 | 21 | -3 | 52* | -2 | -2
CC(C)(C)C1CCC(OCC(O)CN2CCN(Cc3ccccc3)CC2)CC1 (centres undefined) | 7 | -2 | 10 | . | -26 | -1
CC12CCC(C(=O)NCCc3ccccc3)(OC1=O)C2(C)C (centres undefined) | -4 | -5 | -3 | . | -1 | 15*
C[C@@H]1CN([C@H](C)CO)C(=O)Cc2cc(NC(=O)C3CC3)ccc2O[C@@H]1CN(C)Cc1ccccc1 | 0 | 5 | -1 | 0 | -3 | 99*
SMILES | AF4-AF9 inh | S100A4 MyoIIA | ERAP1 HTS inh | E-sel inducer | Ecoli rRNA inh | SIRT5 inh
COc1ccc(CN(C)C[C@@H]2OCCCC[C@H](C)Oc3ccc(NC(=O)Nc4c(C)noc4C)cc3C(=O)N([C@@H](C)CO)C[C@H]2C)cc1 | -1 | 12 | -4 | 0 | 2 | 4
CC(C)C#Cc1ccc([C@@H]2[C@H](CO)N3CCCCN(S(=O)(=O)Cc4ccccc4)C[C@@H]23)cc1 | 4 | 0 | 1 | -1 | -42* | -2
CCOc1ccccc1N(CC(=O)Nc1ccc(OC)cc1OC)S(=O)(=O)c1ccccc1 | 3 | -3 | 3 | . | 0 | -2
COC(=O)C1=C(C)NC(C)=C(C(=O)OC)C1/C=C/c1ccccc1 | -35 | 3 | 10 | . | -32* | 1
C[C@@H]1CN([C@@H](C)CO)C(=O)c2cccc(NC(=O)C3CCOCC3)c2O[C@H]1CN(C)Cc1ccc(C(=O)Nc2ccccc2N)cc1 | 2 | -7 | -2 | 0 | 0 | 0
C[C@@H]1CN([C@H](C)CO)S(=O)(=O)c2ccc(C3=CCCC3)cc2O[C@@H]1CN(C)S(=O)(=O)c1ccc(F)cc1 | -1 | -7 | -1 | 0 | -1 | 0
Cc1ccc(C2C(C(=O)c3cccs3)=C(O)C(=O)N2c2cccc(C)n2)cc1 (centres undefined) | 5 | -3 | 5 | 0 | -15* | -1
C[C@H](CO)N1C[C@H](C)[C@H](CN(C)C(=O)Cc2cccnc2)Oc2ncc(-c3cccnc3)cc2C1=O | 0 | 14 | -1 | 1 | 8 | 0
CCOCCCNC(=O)Cn1nc(-c2ccc(OC)c(OC)c2)ccc1=O | 0 | -1 | -2 | 5 | 2 | -1
O=C(COc1ccc2ccc(=O)oc2c1)Nc1ccc(N2CCCCC2)cc1 | 47* | 7 | -3 | . | 5 | 3
COc1ccccc1NC(=O)Nc1ccc2c(c1)C(=O)N(C)C[C@H](OC)[C@H](C)CN(C)[C@H](C)CO2 | . | . | . | 0 | 1 | 19*
CCCNC(=O)N1CC2(CN(Cc3cccc(F)c3)C2)c2c([nH]c3cc(OC)ccc23)[C@H]1CO | 26* | 9 | 9 | 0 | -10 | 4
COc1ccc(CCNC(=O)c2nc(-c3cccs3)no2)cc1OC | -4 | 4 | 10 | . | -22* | -2
COc1cccc(-c2ccc(SCC(=O)c3ccccc3)nn2)c1 | -4 | -3 | 5 | 0 | -27* | -1
O=C(O)COc1ccccc1/C=N/NC(=O)CSc1nnc(SCc2cccc3ccccc23)s1 | -4 | -16 | . | 0 | 6 | 17*
CN(C)Cc1cn(CC[C@@H]2CC[C@@H](N)[C@H](CO)O2)nn1 | 1 | -54 | 2 | 0 | 2 | 0
CCOc1cc(-c2sc(Nc3ccc(CC)cc3)n[n+]2-c2ccccc2)ccc1OC | 27* | -6 | -4 | 0 | 10 | 2
